Laboratory results as given in PubChem BioAssay.
Calls of active or inactive are those of the source.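 The calls were made as follows, unless noted: active = GFP response above 150% of the DMSO level; inconclusive = fewer than 70 events counted for a yeast strain; inactive = the rest.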

How the values were obtained:
[1] = hit retest on RPL19A-GFP reporter strain – cell-based, S. cerevisiae, flow cytometry, cherry picks, mother/daughter gates, confirmation (AID 2270;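 active = GFP response below 50% of the DMSO control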); conditions: 3 h, at 10 µM, stronger effect = lower value, 100 = same GFP as DMSO wells
[2] = yeast TOR pathway reporter LAP4-GFP change – cell-based, cherry picks, flow cytometry, mother/daughter gates, confirmation (AID 2271;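 active = GFP response above 150% of the DMSO control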;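 also: ratio of sample to DMSO plate mean so 100% equals DMSO level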); conditions: S. cerevisiae LAP4-GFP strain, 3 h, at 10 µM, stronger effect = higher value, 100 means same as DMSO control
Outline: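 System: GFP-fusion yeast strain | Input: Yeast cells seeded at OD600 of 0.2 | Technique: HT flow cytometry, GFP fluorescence channel | Read-out: % GFP response vs DMSO | Dosing: Single test-compound dose, 10 µM final | Controls: Positive rapamycin (400 ng/mL), negative DMSO | Times: 3 h treatment at 30 °C with rotation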

[3] = TOR pathway reporter MEP2-GFP, retest of hits – S. cerevisiae, flow cytometry GFP, cherry picks, confirmation (AID 2272;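 active = GFP response above 150% of the DMSO control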;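 also: ratio of well signal to plate DMSO mean so 100% equals DMSO level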); conditions: S. cerevisiae MEP2-GFP strain, 3 h, at 10 µM, stronger effect = higher value
[4] = yeast AGP1-GFP fluorescence change, single-dose – cell-based, flow cytometry, S. cerevisiae, cherry picks, confirmation (AID 2273);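 also: median GFP channel fluorescence over the whole cell population gate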; conditions: S. cerevisiae AGP1-GFP strain, 3 h, at 10 µM
[5] = TOR pathway CIT2 reporter hit retest – S. cerevisiae, GFP fusion, cherry picks, mother/daughter gates, confirmation (AID 2274); conditions: S. cerevisiae CIT2-GFP strain, flow cytometry, 3 h, at 10 µM, stronger effect = higher value
[6] = measured here: daughter cell gate
[7] = measured here: mother cell gate
[8] = measured here: daughter cell gate response
[9] = measured here: mother cell gate response

Row | Compound | GFP response vs DMSO [1] | GFP response vs DMSO [1, 6] [%] | GFP response vs DMSO [1, 7] [%] | GFP response relative to DMSO [2] | GFP response relative to DMSO [2, 8] [%] | GFP response relative to DMSO [2, 9] [%] | GFP response vs DMSO [3] | GFP response, % of DMSO [4] | GFP response, % of DMSO [5] | GFP response, % of DMSO [5, 6] [%] | GFP response, % of DMSO [5, 7] [%]
1 | CC(=O)c1ccc(N2CCN(S(=O)(=O)c3ccc4c(c3)CC(C)N4C(C)=O)CC2)cc1 (configuration not stated) | 95.8% (inactive) | 93.9 | 91.9 | 98.9% (inactive) | 97.5 | 98.4 | 103% (inactive) | 98.8% (inactive) | 104% (inactive) | 99.3 | 103
2 | CN1c2ccsc2/C(=N/Nc2ccc(F)cc2)CS1(=O)=O | 99.2% (inactive) | 99.6 | 99 | 134% (inactive) | 130 | 134 | 114% (inactive) | 103% (inactive) | 109% (inactive) | 108 | 109
3 | CCN(CC(=O)NC(C)(C)C)C(=O)COc1c(Cl)cc(Cl)c2ccc(C)nc12 | 100% (inactive) | 101 | 99.7 | 127% (inactive) | 121 | 125 | 126% (inactive) | 102% (inactive) | 108% (inactive) | 111 | 100
4 | Cc1ccc(S(=O)(=O)CC#CCOC(=O)c2ccc([N+](=O)[O-])cc2)cc1 | 105% (inactive) | 107 | 103 | 140% (inactive) | 132 | 148 | 105% (inactive) | 111% (inactive) | 97.2% (inactive) | 100 | 90.8
5 | Nc1ccc2nc(-c3ccc(-c4nc5ccc(N)cc5[nH]4)cc3)[nH]c2c1 | 99.3% (inactive) | 100 | 96.1 | 111% (inactive) | 108 | 94.4 | 112% (inactive) | 99.1% (inactive) | 108% (inactive) | 92.3 | 93.8
6 | CCCc1[nH]nc2c1C1(C(=O)N(CC)c3ccccc31)C(C#N)=C(N)O2 (configuration not stated) | 96.6% (inactive) | 95.9 | 96.9 | 96.7% (inactive) | 97.6 | 94 | 98.3% (inactive) | 98.5% (inactive) | 101% (inactive) | 99.1 | 101
7 | CCSc1nnc(NC(=O)c2ccccn2)s1 | 101% (inactive) | 100 | 99.8 | 257% (active) | 223 | 254 | 122% (inactive) | 93.8% (inactive) | 97.8% (inactive) | 104 | 91
8 | COc1ccc(N(CC(=O)N/N=C/c2cc(OC)ccc2OC)S(=O)(=O)c2ccccc2)cc1 | 96% (inactive) | 97.4 | 86.9 | 92.8% (inactive) | 96 | 92.9 | 96.2% (inactive) | 99.1% (inactive) | 99.7% (inactive) | 101 | 99.7
9 | O=C(N/N=C/c1ccc(F)cc1)c1ccc(Br)cc1 | 99.6% (inactive) | 98.6 | 98 | 111% (inactive) | 109 | 109 | 96.8% (inactive) | 99.6% (inactive) | 102% (inactive) | 101 | 87
10 | COC(=O)c1ccc(/C=N/NC(=O)c2cccc(F)c2)cc1 | 99.9% (inactive) | 99.3 | 98.6 | 103% (inactive) | 102 | 101 | 104% (inactive) | 99.3% (inactive) | 99.3% (inactive) | 100 | 99.1
11 | O=C1c2ccsc2SCCN1Cc1c(Cl)cccc1Cl | 102% (inactive) | 99.2 | 102 | 98.7% (inactive) | 97.2 | 102 | 93.5% (inactive) | 93.9% (inactive) | 103% (inactive) | 101 | 104
12 | Cc1noc(/C=C/c2ccccn2)c1[N+](=O)[O-] | 95.6% (inactive) | 96.1 | 90.8 | 139% (inactive) | 132 | 142 | 99% (inactive) | 96.7% (inactive) | 90.1% (inactive) | 97.4 | 84.6
13 | O=C(Nc1ccc(S(=O)(=O)N2CCOCC2)cc1)c1ccc([N+](=O)[O-])cc1Cl | 99.6% (inactive) | 101 | 99.7 | 94.1% (inactive) | 94.4 | 94 | 102% (inactive) | 91.7% (inactive) | 101% (inactive) | 103 | 99.7
14 | O=C(N/N=C/c1ccccc1Cl)c1cccc(F)c1 | 101% (inactive) | 98.1 | 99.8 | 103% (inactive) | 101 | 104 | 101% (inactive) | 98.8% (inactive) | 100% (inactive) | 101 | 98.1
15 | Cc1cccc(N2C(=O)C(Cl)=C(Nc3c(C)n(C)n(-c4ccccc4)c3=O)C2=O)c1C | 102% (inactive) | 102 | 103 | 103% (inactive) | 104 | 104 | 104% (inactive) | 103% (inactive) | 99.3% (inactive) | 100 | 98
16 | O=C(Nc1c2ccccc2nc2ccccc12)C(Cl)(Cl)Cl | 91.7% (inactive) | 77.9 | 83.4 | 88.7% (inactive) | 87.3 | 94.1 | 98.8% (inactive) | 87.8% (inactive) | 95.9% (inactive) | 77.8 | 70.8
17 | COc1ccc(NC(=O)Nc2ccon2)c(OC)c1 | 101% (inactive) | 102 | 99.5 | 95.7% (inactive) | 94.2 | 95.2 | 99% (inactive) | 106% (inactive) | 103% (inactive) | 99.2 | 101
